Results reported in ChEMBL document CHEMBL4680218, “Design and synthesis of tripeptidyl furylketones as selective inhibitors against the β5 subunit of human 20S proteasome” (Eur J Med Chem, 2020).
Active and inactive are the calls of the source.

Experiments:
[1] = Cmax in Sprague-Dawley rat at 4 mg/kg, iv measured up to 48 hrs by LC-MS/MS analysis; assay type: ADME, organism-based; design: route intravenous, dose 4 mg/kg, time <=48; details: in vivo
[2] = Half life in Sprague-Dawley rat at 4 mg/kg, iv measured up to 48 hrs by LC-MS/MS analysis; details: in vivo
in vivo = details: Sprague-Dawley, rat, iv, 4 mg/kg
[3] = target: T1, Proteasome Macropain subunit MB1 (Homo sapiens) (UniProt P28074); test: Covalent binding affinity to human 20S proteasome beta5 subunit assessed as compound-tryptic digest TTTLAFKFR peptide adduct formation at 10 uM incubated for 2 hrs measured after overnight incubation with trypsin by LC-MS/MS analysis
T1 sequence (whole entry): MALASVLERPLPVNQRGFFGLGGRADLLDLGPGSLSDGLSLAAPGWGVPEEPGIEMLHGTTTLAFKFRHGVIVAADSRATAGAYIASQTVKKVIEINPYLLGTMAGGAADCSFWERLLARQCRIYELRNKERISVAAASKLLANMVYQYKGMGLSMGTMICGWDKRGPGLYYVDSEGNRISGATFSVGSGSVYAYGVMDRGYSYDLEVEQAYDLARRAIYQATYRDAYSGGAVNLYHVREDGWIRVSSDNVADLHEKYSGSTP
Outline: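 Purified human 20S proteasome (4 nM) was incubated with 10 μM inhibitor for 2 h at room temperature, then quenched and denatured with acetonitrile. Trypsin (1:50) digestion ran overnight at 37 °C, followed by C18 desalting. Nano-LC-MS/MS used a 0.1% formic acid water/acetonitrile gradient. Adducts were searched against UniProt at ±10 ppm precursor and ±0.02 Da fragment tolerance, allowing 2 missed cleavages.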

[4] = Toxicity in BALB/c athymic nude mouse xenografted with human HCT-116 cells assessed as reduction in body weight at 5 mg/kg, iv administered twice a week for 28 days; assay type: organism-based; details: in vivo, 672 h, time 28 day
Outline: (§1)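 Male nude mice had 1 × 10^7 HCT-116 cells in serum-free RPMI 1640 implanted subcutaneously in the right flank. At ~300 mm³ (about day 10) they were randomized, n=3/group. Dosing was by tail vein twice weekly (D1/D4) for four weeks: 10 mg/kg in 8% ethanol/2% Tween 80/90% water, or 5 mg/kg in 10% sulfobutylether-β-cyclodextrin, 10 mmol/L citrate pH 3.5. Caliper volume (length × width²)/2 and body weight were measured twice weekly.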

[5] = Volume of distribution at steady state in Sprague-Dawley rat at 4 mg/kg, iv measured up to 48 hrs by LC-MS/MS analysis; details: in vivo
[6] = Clearance in Sprague-Dawley rat at 4 mg/kg, iv measured up to 48 hrs by LC-MS/MS analysis; details: in vivo
HCT-116 [7] = test: Antitumour activity against human HCT-116 cells xenografted in BALB/c athymic nude mouse assessed as reduction in tumour growth at 5 mg/kg, iv administered twice a week for 28 days by caliper analysis; assay type: functional, organism-based; details: time 28.0 day; outline: as §1
[8] = target: T1, Proteasome Macropain subunit MB1 (Homo sapiens); test: Irreversible inhibition of human 20S proteasome beta5 subunit assessed as residual enzyme activity using Suc-LLVY-Glo as substrate preincubated for 2 hrs followed by compound washout and further incubated for 4 hrs followed by substrate addition and measured after 10 mins by bioluminescent assay relative to control
Outline: (§2)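 Human 20S proteasome (8 μg/mL) was pre-incubated with inhibitor for 2 h at 25 °C. Samples were then washed five times in assay buffer on 100 kDa cut-off centrifugal filters (14,000 g, 5 min each) and recovered. After a further 4 h at 25 °C, Suc-LLVY-Glo was added and luminescence was read after 10 min. Unwashed samples held an extra 4 h served as the standard.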

[9] = target: T1, Proteasome Macropain subunit MB1 (Homo sapiens); test: Binding affinity to immobilized human 20S proteasome beta 5 subunit assessed as dissociation rate constant by SPR analysis
Outline: (§3)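 Purified human constitutive 20S proteasome was immobilised on a CM5 chip. Analyte was a 2-fold series from 25 to 1.56 µM in running buffer (10 mM phosphate, 2.7 mM KCl, 137 mM NaCl, 0.05% P20, 5% DMSO, pH 7.4). Flow was 30 µL/min, with 60 s association and 60 s dissociation. Responses were normalised by molecular weight, and kon/koff came from a 1:1 binding fit.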

[10] = MRT in Sprague-Dawley rat at 5 mg/kg, iv measured up to 48 hrs by LC-MS/MS analysis; assay type: ADME, organism-based; details: in vivo
Outline: (§4)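 Male Sprague-Dawley rats, three per group, fasted 12 h, then given a single intravenous dose of 5 mg/kg in 8% ethanol, 2% Tween 80 and 90% sterile water. Blood was drawn from the venous plexus at the inner canthus into heparin tubes at 5, 15 and 30 min and at 1, 2, 4, 8, 24, 32 and 48 h. Plasma was quantified by LC-MS/MS against an internal standard.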

[11] = target: T1, Proteasome Macropain subunit MB1 (Homo sapiens); test: Covalent binding affinity to human 20S proteasome beta5 subunit assessed as hemi-ketal formation using H2O-MeOH as mobile phase by HPLC analysis
[12] = Volume of distribution at steady state in Sprague-Dawley rat at 5 mg/kg, iv measured up to 48 hrs by LC-MS/MS analysis; assay type: ADME, organism-based; details: in vivo, read-out: Vdss; outline: as §4
A-375 = test: Cytotoxicity against human A-375 cells assessed as reduction in cell viability after 72 hrs by Cell Titer-Glo assay; assay type: functional, cell-based; details: A-375, 72 h
Outline: (§5)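 Cells were cultured in their respective media with 10% FBS, seeded from log phase at 1000 cells/well, and given compound after 18–24 h. After 72 h, an equal volume of CellTiter-Glo reagent was added and luminescence was read at 37 °C. IC50 came from dose-response curve fits; values are mean ± SD of three independent experiments, each in biological triplicate.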

HT-29 = test: Cytotoxicity against human HT-29 cells assessed as reduction in cell viability after 72 hrs by Cell Titer-Glo assay; assay type: functional, cell-based; details: HT-29, 72 h; outline: as §5
[13] = target: T2, Proteasome Macropain subunit MB1 (Homo sapiens, UniProt P28074); test: Inhibition of chymotrypsin-like activity of human 20S proteasome beta5 subunit using Suc-LLVY-Glo as substrate incubated for 2 hrs followed by substrate addition and measured for 10 mins by bioluminescent assay
T2 sequence (P28074 whole entry): T1 sequence (whole entry)
Outline: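 Human constitutive 20S proteasome (1 μg/mL) was combined with compound serially diluted in 10 mM HEPES pH 7.6, with final DMSO 1% (v/v). After 2 h at 25 °C, Suc-LLVY-Glo (CT-L), Z-LRR-Glo (T-L) or Z-nLPnLD-Glo (C-L) reagent was added. Luminescence was read over 10 min, and IC50 was taken from inhibition rates.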

HCT-116 [14] = test: Cytotoxicity against human HCT-116 cells assessed as reduction in cell viability after 72 hrs by Cell Titer-Glo assay; assay type: functional, cell-based; details: HCT-116, 72 h; outline: as §5
HCT-116 [15] = test: Cell cycle arrest in human HCT-116 cells assessed as accumulation at G2/M phase at 1 uM after 24 hrs by propidium iodide staining based flow cytometric analysis (reference value: 21%); assay type: functional
A549 = test: Cytotoxicity against human A549 cells assessed as reduction in cell viability after 72 hrs by Cell Titer-Glo assay; assay type: functional, cell-based; details: A549, 72 h; outline: as §5
[16] = target: T1, Proteasome Macropain subunit MB1 (Homo sapiens); test: Covalent binding affinity to human 20S proteasome beta5 subunit assessed as methyl hemi-ketal formation using H2O-CH3CN as mobile phase by HPLC analysis
HeLa = test: Cytotoxicity against human HeLa cells assessed as reduction in cell viability after 72 hrs by Cell Titer-Glo assay; assay type: functional, cell-based; outline: as §5
[17] = Cmax in Sprague-Dawley rat at 5 mg/kg, iv measured up to 48 hrs by LC-MS/MS analysis; assay type: ADME, organism-based; design: route intravenous, dose 5 mg/kg, time <=48; details: in vivo; outline: as §4
[18] = target: T1, Proteasome Macropain subunit MB1 (Homo sapiens); test: Inhibition of chymotrypsin-like activity of human 20S proteasome beta5 subunit at 50 uM using Suc-LLVY-Glo as substrate incubated for 2 hrs followed by substrate addition and measured for 10 mins by bioluminescent assay relative to control; details: time 130.0 min
Outline: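 Human constitutive 20S proteasome (1 µg/mL) was incubated with compound for 2 h at 25 °C in 10 mM HEPES pH 7.6 with 1% DMSO final. Suc-LLVY-Glo substrate was then added, and luminescence was read over 10 min. Inhibition rate was calculated against the uninhibited signal.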

[19] = Toxicity in BALB/c athymic nude mouse xenografted with human HCT-116 cells assessed as reduction in body weight at 10 mg/kg, iv administered twice a week for 28 days; assay type: organism-based; details: in vivo, 672 h, time 28 day; outline: as §1
[20] = target: T2, Proteasome Macropain subunit MB1; test: Binding affinity to immobilized human 20S proteasome beta 5 subunit by SPR analysis
Outline: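 SPR used purified human 20S proteasome coupled to a CM5 chip. Analytes were 2-fold series from 25 to 1.56 μM in PBS-P running buffer (pH 7.4, 0.05% P20) with 5% DMSO, flowed at 30 μL/min with 60 s association and 60 s dissociation. Data were normalized by molecular weight and fitted to a 1:1 Langmuir model; KD is from the rate constants.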

HCT-116 [21] = test: Cell cycle arrest in human HCT-116 cells assessed as accumulation at S phase at 1 uM after 24 hrs by propidium iodide staining based flow cytometric analysis (reference value: 50%); assay type: functional
[22] = Half life in Sprague-Dawley rat at 5 mg/kg, iv measured up to 48 hrs by LC-MS/MS analysis; assay type: ADME, organism-based; details: in vivo; outline: as §4
HCT-116 [23] = test: Cell cycle arrest in human HCT-116 cells assessed as accumulation at G1 phase at 1 uM after 24 hrs by propidium iodide staining based flow cytometric analysis (reference value: 29%); assay type: functional
[24] = target: T1, Proteasome Macropain subunit MB1 (Homo sapiens); test: Binding affinity to immobilized human 20S proteasome beta 5 subunit assessed as association rate constant by SPR analysis; outline: as §3
[25] = Cytotoxicity against human PC3M1E8 cells assessed as reduction in cell viability after 72 hrs by Cell Titer-Glo assay; assay type: functional, cell-based; details: PC3M1E8, 72 h; outline: as §5
[26] = target: T1, Proteasome Macropain subunit MB1 (Homo sapiens); test: Reversible inhibition of human 20S proteasome beta5 subunit assessed as residual enzyme activity using Suc-LLVY-Glo as substrate preincubated for 2 hrs followed by compound washout and further incubated for 4 hrs followed by substrate addition and measured after 10 mins by bioluminescent assay relative to control; outline: as §2
[27] = AUC(0 to t) in Sprague-Dawley rat at 5 mg/kg, iv measured up to 48 hrs by LC-MS/MS analysis; assay type: ADME, organism-based; design: route intravenous, dose 5 mg/kg, time <=48; details: in vivo; outline: as §4
[28] = Clearance in Sprague-Dawley rat at 5 mg/kg, iv measured up to 48 hrs by LC-MS/MS analysis; assay type: ADME, organism-based; details: in vivo; outline: as §4
BGC-823 = test: Cytotoxicity against human BGC-823 cells assessed as reduction in cell viability after 72 hrs by Cell Titer-Glo assay; assay type: functional, cell-based; details: BGC-823, 72 h; outline: as §5
HEK293 = test: Cytotoxicity against human HEK293 cells assessed as reduction in cell viability after 72 hrs by Cell Titer-Glo assay; assay type: cell-based; details: HEK293, 72 h; outline: as §5

SMILES: CC(C)C[C@H](NC(=O)[C@H](CCc1ccccc1)NC(=O)CN1CCOCC1)C(=O)N[C@@H](Cc1ccccc1)C(=O)N[C@@H](CC(C)C)C(=O)[C@@]1(C)CO1 [CARFILZOMIB]
- Cmax [1]: 27800 ng/mL
- half-life at 48 h [2]: 17 min
- AUC(0-t) at 48 h (in vivo): 343 ng·h/mL
- Activity [3]: Active
- Activity [4]: Non-Toxic
- Vd at 48 h [5]: 0.3 L/kg
- clearance at 48 h [6]: 195 mL/min/kg
- Activity (HCT-116 [7]): Active
- Activity [8]: 10%

SMILES: COC[C@H](NC(=O)[C@H](CC(=O)NCC(C)(C)C)NS(=O)(=O)c1ccc(C)cc1)C(=O)N[C@@H](CC(C)C)C(=O)c1ccco1
- Kdiss [9]: 0.0192 s⁻¹
- MRT [10]: 20.2 min
- Activity [11]: 27%
- Vd [12]: 0.66 L/kg
- IC50 (A-375): 880 nM
- IC50 (HT-29): 730 nM
- IC50 [13]: 180 nM
- IC50 (HCT-116 [14]): 280 nM
- Activity [3]: inactive
- Activity (HCT-116 [15]): 77%
- IC50 (A549): 1300 nM
- Activity [16]: inactive
- IC50 (HeLa): 670 nM
- Cmax [17]: 2010 ng/mL
- inhibition [18]: > 50%
- Activity [19]: Non-Toxic
- Kd [20]: 4800 nM
- Activity (HCT-116 [21]): 14%
- half-life [22]: 13.8 min
- Activity (HCT-116 [23]): 9%
- Ka [24]: 4210 M⁻¹ s⁻¹
- IC50 [25]: 570 nM
- Activity [26]: < 30%
- AUC(0-t) at 48 h [27]: 680 ng·h/mL
- clearance [28]: 33.3 mL/min/kg
- IC50 (BGC-823): 770 nM
- IC50 (HEK293): > 50000 nM
